Ten molecules from ChEMBL document CHEMBL3407440, “Monocarbonyl analogs of curcumin inhibit growth of antibiotic sensitive and resistant strains of Mycobacterium tuberculosis” (Eur J Med Chem, 2015) can be followed below.

Calls of active or inactive are those of the source. The rule behind the calls is not given here.

For data set [1], the system named is Mycobacterium marinum. Kind of data set: Antituberculosis activity against Mycobacterium marinum assessed as diameter of zone of inhibition at 100 mM incubated for 7 days by disk diffusion assay. Format: functional. The note with it: 168 h, read-out: DIZ. The procedure, abridged:
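Mm 1218R grown in 7H9-ADC (0.025% Tween 80) to OD600 0.35, diluted to OD600 0.04, spread on 7H10-OADC agar and air-dried 10 min. A 6 mm disk received 10 µl of 100 mM analog (in DMSO or water). Plates were incubated 7 days at 30 °C in 5% CO2 (legend: 32 °C), three plates per analog. The bacteria-free zone around the disk was measured.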
Background: In agar diffusion tests the substance spreads into inoculated agar from a disc or well.

Data set [2] can be described thus: Tmax in Swiss Webster male mouse at 12.5 mg/kg, ip. The conditions noted are these: in vivo. The class given is ADME, organism-based. Details: dose 12.5 mg/kg, route intraperitoneal.
A short description of data set [3]: Cmax in Swiss Webster male mouse at 12.5 mg/kg, ip. The class given is ADME, organism-based. Details: dose 12.5 mg/kg, route intraperitoneal. The note with it: in vivo.
Data set [4] in a line: Half life in Swiss Webster male mouse at 12.5 mg/kg, ip. Format: ADME, organism-based. Details: dose 12.5 mg/kg, route intraperitoneal. The note with it: in vivo.
Data set [5] concerns Mycobacterium marinum. The data set can be described thus: Antituberculosis activity against Mycobacterium marinum assessed as growth inhibition after 72 hrs by liquid culture assay. Format: functional, organism-based. The procedure, abridged:
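Mm 1218R grown in 7H9-ADC (0.025% Tween 80) to OD600 0.35, then diluted to OD600 0.04. Cultured 72 h with analog in DMSO at 0.780–100 µM (twofold steps), in duplicate, alongside no-drug and 1% DMSO vehicle controls. Mean ± SEM of three experiments.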

Data set [6] deals with Mycobacterium marinum. The data set can be described thus: Potentiation of antituberculosis activity against Mycobacterium marinum assessed as UBS-109-induced growth inhibition at 0.3 uM after 72 hrs by liquid culture assay. The class given is functional, organism-based. The essentials:
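Mm cultured in 7H9-ADC broth with rifampicin (0.250–4 µg/mL) alone or combined with analog (6.250–100 µM), in duplicate, with no-drug and 1% DMSO controls. OD600 read after 72 h and normalized to vehicle. Combinations compared with each agent alone by nonparametric ANOVA. Mean ± SEM of three experiments.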

Data set [7] concerns Mycobacterium tuberculosis. Kind of data set: Antituberculosis activity against Mycobacterium tuberculosis Beijing F2 assessed as growth inhibition after 72 hrs by liquid culture assay. The class given is functional, organism-based. The conditions noted are these: Beijing F2, 72 h.
The test system of data set [8] is Mycobacterium tuberculosis. Kind of data set: Antituberculosis activity against Mycobacterium tuberculosis H37Rv assessed as growth inhibition after 72 hrs by liquid culture assay. Format: functional, organism-based.
Data set [9] can be described thus: Tmax in CD2F1 male mouse at 10 mg/kg, ip. The class given is ADME, organism-based. Details: dose 10 mg/kg, route intraperitoneal. The note with it: in vivo.
A short description of data set [10]: Tmax in CD2F1 male mouse at 10 mg/kg, po. Format: ADME, organism-based. Further details: dose 10 mg/kg, route oral. The conditions noted are these: in vivo.
Data set [11] is described as follows: Cmax in CD2F1 male mouse at 10 mg/kg, ip. The class given is ADME, organism-based. Details: dose 10 mg/kg, route intraperitoneal. The conditions noted are these: in vivo.
The nature of data set [12]: Cmax in CD2F1 male mouse at 10 mg/kg, po. The class given is ADME, organism-based. Further details: dose 10 mg/kg, route oral. The note with it: in vivo.
A short description of data set [13]: Half life in CD2F1 male mouse at 10 mg/kg, ip. Format: ADME, organism-based. The note with it: in vivo. Details: dose 10 mg/kg, route intraperitoneal.
The nature of data set [14]: Half life in CD2F1 male mouse at 10 mg/kg, po. The class given is ADME, organism-based. Details: dose 10 mg/kg, route oral. The conditions noted are these: in vivo.
In data set [15] the test system is Mycobacterium marinum. The data set can be described thus: Antituberculosis activity against rifampicin-resistant Mycobacterium marinum assessed as growth inhibition after 72 hrs by liquid culture assay. Format: functional, organism-based. The procedure, abridged: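 Rifampicin-resistant Mm 1218R^rifR cultured in 7H9-ADC broth with DMSO, rifampicin or analog at varied concentrations for 72 h. Growth read as OD600 and normalized to untreated culture; IC50 derived. Mean ± SEM of three experiments.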

In data set [16] the test system is Mycobacterium tuberculosis. Kind of data set: Antituberculosis activity against Mycobacterium tuberculosis H37Rv assessed as zone of inhibition at 100 mM incubated for 28 days by disk diffusion assay. The class given is functional, organism-based. The note with it: 672 h. The procedure, abridged: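 Disk diffusion on Mtb H37Rv plates: disk loaded with 100 mM analog, plates incubated 28 days at 37 °C, then zone of inhibition measured.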

Data set [17] is described as follows: Tmax in CD1 male mouse at 50 mg/kg, po. The class given is ADME, organism-based. Further details: dose 50 mg/kg, route oral. The note with it: in vivo.
Data set [18] can be described thus: Cmax in CD1 male mouse at 50 mg/kg, po. Details: dose 50 mg/kg, route oral. The class given is ADME, organism-based. The conditions noted are these: in vivo.
Data set [19] can be described thus: Half life in CD1 male mouse at 50 mg/kg, po. The class given is ADME, organism-based. Details: dose 50 mg/kg, route oral. The note with it: in vivo.

In general, Tmax refers to the time from dosing to the highest level. Usually Cmax stands for the peak of the concentration-time curve. The half-life is how long it takes for the measured level to halve. As usually defined, the IC50 is the concentration that gives 50% inhibition.

For the molecule `O=C1/C(=C/c2ccccn2)CNC/C1=C\c1ccccn1`, in the data set on Mycobacterium marinum [1], the zone of inhibition at 100000 µM turned out to be 4.7 mm. Further, in [2], the Tmax was 0.25 h. This molecule returned a Cmax in data set [3] of 1070 ng/mL. In data set [4], this molecule came in with a half-life of 2.2 h.
On to `O=C1C(Cc2ccccn2)CNCC1Cc1ccccn1` (stereo unspecified), for which the zone of inhibition at 100000 µM with Mycobacterium marinum [1] was determined as 0 mm.
The same measure, in the same setting: the figure for `O=C1/C(=C/c2ccccn2)CSC/C1=C\c1ccccn1` is 2.7 mm.
As for `O=C1/C(=C/c2ccccn2)CNC[C@H]1Cc1ccccn1`, in the data set on Mycobacterium marinum [1], the zone of inhibition at 100000 µM worked out at 4.6 mm. In the data set on Mycobacterium marinum [5], the IC50 was determined as 50 µM.
In the case of `CN1C/C(=C\c2ccccc2F)C(=O)/C(=C/c2ccccc2F)C1`, the zone of inhibition at 100000 µM in the data set on Mycobacterium marinum [1] was 1.4 mm.
The same measure, in the same setting: the figure for `COc1cc(/C=C/C(=O)CC(=O)/C=C/c2ccc(O)c(OC)c2)ccc1O` [CURCUMIN] is 1.1 mm.
Regarding `CO[C@H]1/C=C/O[C@@]2(C)Oc3c(C)c(O)c4c(O)c(c(/C=N/N5CCN(C)CC5)c(O)c4c3C2=O)NC(=O)/C(C)=C\C=C\[C@H](C)[C@H](O)[C@@H](C)[C@@H](O)[C@@H](C)[C@H](OC(C)=O)[C@@H]1C`, the outcome with Mycobacterium marinum [6] was inactive.
In the case of `O=C1/C(=C/c2ccccc2F)CNC/C1=C\c1ccccc1F`, in the data set with Mycobacterium marinum [1], the zone of inhibition at 100000 µM came to 2.6 mm. The IC50 with Mycobacterium marinum [5] came out at 25 µM; in [7], 50 µM; in data set [8] it was 20 µM. Further, the Tmax in data set [9] and in [10] was 3 min throughout. Also, the peak concentration (Cmax) in data set [11] amounted to 259 ng/mL; in [12], 275 ng/mL. The values for the half-life in data set [13] and in data set [14] were 3.65 h and 2.95 h, respectively.
For `CN1C/C(=C\c2ccccn2)C(=O)/C(=C/c2ccccn2)C1`, the zone of inhibition at 100000 µM with Mycobacterium marinum [1] is 5.7 mm. Moreover, the IC50 in the data set with Mycobacterium marinum [5] is 10 µM; in the data set on Mycobacterium marinum [15], 4 µM; in data set [16], 4 µM; in [7], 20 µM; in data set [8], 10 µM. For the same molecule, the Tmax in [17] was 0.5 h. The same molecule gave a Cmax in data set [18] of 131 ng/mL. The molecule also came in with a half-life in data set [19] of 3.7 h.
Consider `COC(=O)CCC(=O)N1C/C(=C\c2ccccc2F)C(=O)/C(=C/c2ccccc2F)C1`, for which the zone of inhibition at 100000 µM in the data set with Mycobacterium marinum [1] amounted to 1.8 mm.
